Measurements reported in ChEMBL document CHEMBL1157105, “Semisynthesis of natural flavones inhibiting tubulin polymerization, from hesperidin” (J Nat Prod, 2010).

How the values were obtained:
[1] = Inhibition of sheep brain tubulin polymerization after 15 mins by turbidimetry; set-up: species or system Ovis aries
Method in brief: (§1)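 Sheep brain microtubule protein purified by two 37 °C/0 °C assembly–disassembly cycles in 100 mM MES pH 6.6, 1 mM EGTA, 0.5 mM MgCl2. Compound in DMSO (1 µL) added to 150 µL microtubule solution, then incubated 37 °C 10 min and 0 °C 5 min. Polymerization rate read by turbidity at 350 nm. Reported as % inhibition at ~2.5 × 10^-3 M or IC50; deoxypodophyllotoxin reference, ratio IC50 compound/IC50 DPPT.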

[2] = organism: Ovis aries; assay: Ratio of compound IC50 to DPPT IC50 for sheep brain tubulin polymerization; method in brief: as §1
[3] = system: KB; assay: Cytotoxicity against human KB cells at 1 uM after 72 hrs by MTS assay
[4] = system: HL-60; assay: Induction of apoptosis in human HL60 cells assessed as increase in caspase 3/7 activation at 500 nM after 48 hrs by fluorescence assay relative to control; assay type: functional
Method in brief: (§2)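 HL60 cells grown in complete RPMI, seeded at 20 000 cells/well and treated with DMSO-dissolved compound. Vehicle controls; 1 µM doxorubicine positive control. Fluorescence (ex 360/em 465 nm) followed over 3 h. Reported as fold caspase 3/7 activation over control.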

[5] = system: KB; assay: Cytotoxicity against human KB cells after 72 hrs by MTS assay; assay type: functional, cell-based
Method in brief: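 KB cells grown in D-MEM with 10% fetal calf serum under 5% CO2. Seeded at 600 cells/well and dosed 24 h later with DMSO solutions from 0.5 nM to 10 µM (1% DMSO final; vehicle controls). After 72 h, MTS added for 3 h at 37 °C and A490 read, in triplicate. % inhibition = (1 − OD treated/OD control) × 100; IC50 derived.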

[6] = system: HL-60; assay: Induction of apoptosis in human HL60 cells assessed as increase in caspase 3/7 activation at 50 nM after 48 hrs by fluorescence assay relative to control; assay type: functional; method in brief: as §2
[7] = organism: Ovis aries; assay: Inhibition of sheep brain tubulin polymerization at 2.5 mM after 15 mins by turbidimetry; method in brief: as §1

| SMILES | IC50 [1] [nM] | Ratio IC50 [2] | inhibition [7] [%] | Activity [3] [%] | fold change (FC) [4] | IC50 [5] [nM] | fold change (FC) [6] |
| --- | --- | --- | --- | --- | --- | --- | --- |
| COc1ccc(-c2oc3cc(OC)c(OC)c(O)c3c(=O)c2OC)cc1O [CASTICIN] | 19000 | 6.8 | – | – | 5.3 | 97 | – |
| COc1ccc(-c2oc3c(OC)c(OC)c(OC)c(O)c3c(=O)c2OC)cc1O | 1300 | 0.46 | – | – | – | 8 | 6.9 |
| COc1cc(O)c2c(=O)c(OC)c(-c3ccc(OC)c(O)c3)oc2c1 [AYANIN] | – | – | 0 | 3 | – | – | – |

Second part, led by results:

| IC50 [1] [nM] | Ratio IC50 [2] | inhibition [7] [%] | SMILES | Activity [3] [%] | fold change (FC) [4] | IC50 [5] [nM] | fold change (FC) [6] |
| --- | --- | --- | --- | --- | --- | --- | --- |
| 14000 | 5 | – | COc1ccc(-c2oc3c(OC)c(O)c(OC)c(O)c3c(=O)c2OC)cc1O | 10 | – | – | – |
| – | – | 36 | COc1ccc(-c2oc3c(Br)c(OC)c(Br)c(O)c3c(=O)c2OC)cc1O | – | – | 404 | 3.2 |
| – | – | 0 | COc1ccc(-c2oc3c(OC)c(OC)cc(O)c3c(=O)c2OC)cc1O | 9 | – | – | – |
| – | – | 0 | COc1ccc(-c2oc3c(N(C)C)c(OC)c(OC)c(O)c3c(=O)c2OC)cc1O | 40 | – | – | – |
